High-throughput results: PubChem, several laboratories
F508del corr = CFTR F508del correction in bronchial cells; CFBE cells, YFP halide quenching; stimulated with forskolin plus potentiator P3; % fluorescence drop versus neutral controls; actives 0.36% (n = 350,000); activity (quench increase), % at 7.58 µM;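 active = mean added fluorescence quench of at least 8% versus neutral control, with both replicates also reaching 8%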;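 note: cells transiently co-express mutant CFTR-F508del with the halide-sensitive YFP; corrector assay measuring rescue of mutant channel to the surface after 24 h compound exposure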
MC4R antagonist = antagonists of human melanocortin 4 receptor (MC4R) | MC4R-expressing cells, MTII-stimulated cAMP, LANCE TR-FRET | inhibition, % at 6.5 µM | actives 0.48% (n = 360,000);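 active = inhibition above its plate's cutoff, the mean of tested wells on that plate plus 3 SD, cut at about 29% in these data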;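 note: 0% = Melanotan II alone and 100% = Melanotan II plus saturating MCL0020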
Target sequence (P32245 whole entry, looked up): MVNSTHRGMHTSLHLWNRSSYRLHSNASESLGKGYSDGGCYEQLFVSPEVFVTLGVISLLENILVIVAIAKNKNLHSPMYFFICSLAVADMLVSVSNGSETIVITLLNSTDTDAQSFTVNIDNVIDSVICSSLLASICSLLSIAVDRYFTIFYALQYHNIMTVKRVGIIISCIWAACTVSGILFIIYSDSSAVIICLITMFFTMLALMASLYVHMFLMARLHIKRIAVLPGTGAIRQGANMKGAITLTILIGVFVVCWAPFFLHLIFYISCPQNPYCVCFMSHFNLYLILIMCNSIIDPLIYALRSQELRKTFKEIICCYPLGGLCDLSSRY
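Assay system: human MC4R-expressing U2OS cells; reagent: Melanotan II stimulation of cells; dosing: 6.5 µM single dose; timing: compound 30 min, challenge 1 h, detection 1 h; signal: TR-FRET cAMP assay; replicates: one well per compound, no replicates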
MC4R barr agon = human MC4R agonism via beta-arrestin; U2OS MC4R beta-arrestin complementation, luminescence; percent of melanotan II response, DMSO zero; P32245; activation, % at 8.9 µM; actives 0.98% (n = 360,000);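 active = activation above a per-plate cutoff, the mean activation of sample wells on that plate plus 3 SD, cut at about 8% in these data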
SMARCA2 activ = SMARCA2 function activation, primary screen. MG213 cells, MMTV-luciferase reporter, dexamethasone, overnight. activation, % at 9.1 µM. actives 1% (n = 370,000). AID 652017; in the data active = activation above about 7.8%;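 note: 0% = vehicle wells and 100% = reference activator wells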
* marks the source's active call; other numbers are inactive results; / = no result given; ! = not confirmed by another sample. This is a sample that favours compounds with a hit; in the whole collection about 2.1% have one here.

SMILES	F508del corr	MC4R antagonist	MC4R barr agon	SMARCA2 activ
CC(C)C[C@H](NC(=O)c1nc[nH]c1C(=O)NCC(=O)OC(C)(C)C)C(=O)OCc1ccccc1	2	19	9.4*	1
COc1ccc([C@H]2C[C@H](O)[C@@H](n3cc(-c4ccc(F)cc4)nn3)CN2Cc2cccs2)cc1	8.1*	-7	0	3
CC(C)CC#Cc1ccc2c(c1)O[C@@H](CN(C)CC1CCOCC1)[C@H](C)CN([C@H](C)CO)S2(=O)=O	2	/	/	/
CC(=O)Nc1ccc2ccccc2c1	/	6	-1	/
O=C(CCN1CCCCC1)NCC[C@@H]1CC[C@H](NC(=O)Cc2cccnc2)[C@H](CO)O1	-1	/	/	/
Cc1cccc(NC(=O)c2cccnc2)c1	/	-2	-1	7.8*
CN1CCN(C(=O)C[C@H]2C[C@@H]3c4cc(NC(=O)NC5CCCCC5)ccc4O[C@@H]3[C@H](CO)O2)CC1	0	/	/	/
CCOC(=O)C(=O)Nc1nnc(COc2ccccc2)s1	0	14	1	1
O=C(C[C@@H]1CC[C@@H](NC(=O)CCN2CCCCC2)[C@H](CO)O1)NCc1ccc(Cl)c(Cl)c1	0	/	/	/
O=C(OCc1ccc(Br)cc1)c1cc([N+](=O)[O-])ccc1N1CCOCC1	8.4*	-15	-1	-4
COC(=O)c1[nH]c2ccccc2c1NC(=O)/C=C/c1ccc2c(c1)OCO2	3	-4	8.4*	4
C[C@@H]1CCCCO[C@H](CN(C)C(=O)Nc2ccc(C(F)(F)F)cc2)[C@H](C)CN([C@H](C)CO)C(=O)c2cc(NC(=O)Nc3ccc(F)cc3)ccc2O1	5	/	/	/
COc1ccc(N=Nc2[nH]c3ccc(C)cc3c2O)cc1	/	7	1	0
CC(=O)Nc1ccc(Nc2cc(C)nc3c(-c4ccc(Cl)cc4)c(C)nn23)cc1	/	1	6	7.9*
CCOC(=O)c1ccc2[nH]c(C)c(C)c2c1	/	-1	-2	7.9*
CN1C(=O)c2cc(NC(=O)c3ccc(Cl)cc3)ccc2OC[C@H]2O[C@@H](CC(=O)NCc3cccc(F)c3)CC[C@H]21	2	/	/	/
COc1ccc(Cl)cc1Nc1nc(C)nc2c1nnn2Cc1ccccc1	1	9	-1	-3
COc1cc2ccccc2cc1C(=O)NC1CCCC1	-6	0	-1	4
C=CCN(CC=C)C(=S)Nc1ccc(OC)c(OC)c1	13*	-5	0	-1
COc1ccc(S(=O)(=O)N2CC[C@@H]3[C@@H](CO)Nc4ccc(-c5cccc(C#N)c5)cc4[C@@H]32)cc1	12.6*	/	/	/
CN1CCN/C1=C(/C(Cl)=C(Cl)Cl)[N+](=O)[O-]	-2	36*	-3	-1
C[C@@H]1CN([C@@H](C)CO)S(=O)(=O)c2ccc(-c3ccccc3)cc2O[C@H]1CN(C)Cc1cccc(F)c1	1	/	/	/
O=C(N/N=C/c1c(O)ccc2ccccc12)C(=O)N1CCCC1	13*	8	0	-3
CCCCNC(=O)c1onc(CSc2ccccc2C)c1C(=O)O	8.3*	6	1	0
CCOC(=O)c1[nH]c(C)c(/C(O)=C2\C(=O)C(=O)N(CCCN3CCOCC3)C2c2cccs2)c1C (configuration not stated)	15*	9	-3	0
SMILES	F508del corr	MC4R antagonist	MC4R barr agon	SMARCA2 activ
COc1ccccc1NC(=O)NNC(=O)c1cc2ccccc2cc1O	-2	-5	-2	-2
O=C(c1ccccc1NS(=O)(=O)c1ccc(F)cc1)N1CCc2ccccc21	/	19	4	-2
COCC(=O)N[C@H]1CC[C@H](CC(=O)N2CCCCC2)O[C@@H]1CO	1	/	/	/
COc1ccc(-c2cc(C(=O)Nc3cc(C)n(Cc4ccc(Cl)cc4)n3)no2)cc1OC	1	6	24*	/
C[C@@H]1CN([C@@H](C)CO)C(=O)c2cccc(NC(=O)C3CCOCC3)c2O[C@@H]1CN(C)C	0	/	/	/
C[C@@H]1CN([C@@H](C)CO)C(=O)c2cc(NC(=O)CCCCCC(=O)Nc3ccccc3N)ccc2O[C@H]1CN(C)S(=O)(=O)c1ccc(F)cc1	1	/	/	/
COc1ccc2c(c1)C(=O)CC(c1ccc3c(c1)OCCO3)O2 (configuration not stated)	12*	0	2	2
COc1cccc(OC)c1C(=O)Oc1ccc2c(c1)O/C(=C\c1ccncc1)C2=O	/	6	8.6*	-1
Cc1noc(C)c1NC(=O)Nc1cccc2c1O[C@H](CN(C)Cc1ccc(-c3ccccc3)cc1)[C@@H](C)CN([C@@H](C)CO)C2=O	-4	/	/	/
O=C(C[C@@H]1C=C[C@@H](NC(=O)NC2CCCC2)[C@@H](CO)O1)NCc1ccc(F)cc1	-2	/	/	/
CC(/C=N/NC(=O)c1n[nH]c2c1CCC2)=C\c1ccccc1	/	-26	0	5
COc1ccc(OCc2nnc(NC(=O)Nc3ccccc3F)s2)cc1	1	14	8.3*	-2
O=C(CC1CC1)Nc1ccc2c(c1)[C@H]1C[C@H](CC(=O)N3CCc4ccccc4C3)O[C@H](CO)[C@H]1O2	1	/	/	/
C[C@H]1CCCCO[C@H](CN(C)CC2CC2)[C@@H](C)CN([C@@H](C)CO)C(=O)c2cc(NS(=O)(=O)c3ccc(F)cc3)ccc2O1	3	/	/	/
COc1ccc(C2c3ccc4ccccc4c3Oc3ncn(CCCO)c(=N)c32)cc1OC (configuration not stated)	15*	5	2	-1
CO[C@@H]1CN(C)C(=O)c2cc(NC(=O)C3CC3)ccc2OC[C@@H](C)N(C(=O)CN(C)C)C[C@@H]1C	0	/	/	/
O=[N+]([O-])c1ccc(/C=C/C2=NN(c3ccccc3)C(c3ccco3)C2)o1 (configuration not stated)	16*	0	-3	-3
CN1CCN(C(=O)C[C@H]2C[C@@H]3c4cc(NC(=O)Nc5ccc(F)cc5)ccc4O[C@@H]3[C@@H](CO)O2)CC1	3	/	/	/
C#CCSc1nc2sc3c(c2c(=O)n1C)CCC3	3	-4	9.1*	-4
COc1cc(C(O)CO)ccc1OS(=O)(=O)O (configuration not stated)	10.0*	-1	-1	-4
Cc1ccc(N2C(=O)/C(=C\c3ccco3)SC2=S)cc1	/	10	10*	0
C[C@H]1CN([C@@H](C)CO)S(=O)(=O)c2ccc(/C=C/c3ccccc3)cc2O[C@@H]1CN(C)C(=O)Nc1ccc(F)cc1	10.0*	/	/	/
COc1ccccc1C#Cc1ccc2c(c1)O[C@H](CN(C)Cc1cccnc1)[C@H](C)CN([C@@H](C)CO)S2(=O)=O	8.2*	/	/	/
O=C(c1cccc(Cl)c1)c1nn(-c2ccccc2)c(=O)cc1C(F)(F)F	/	-5	8.5*	2
